Laboratory results from ChEMBL document CHEMBL1128413, “The serotonin 5-HT4 receptor. 1. Design of a new class of agonists and receptor map of the agonist recognition site” (J Med Chem, 1995).

Legend:
[1] = molecular target: T1, Alpha-1A adrenergic receptor (Bos taurus) (UniProt P18130); assay: Binding affinity was evaluated by Alpha-1 adrenergic receptor in calf cortex by displacing prazosin
T1 sequence (whole entry): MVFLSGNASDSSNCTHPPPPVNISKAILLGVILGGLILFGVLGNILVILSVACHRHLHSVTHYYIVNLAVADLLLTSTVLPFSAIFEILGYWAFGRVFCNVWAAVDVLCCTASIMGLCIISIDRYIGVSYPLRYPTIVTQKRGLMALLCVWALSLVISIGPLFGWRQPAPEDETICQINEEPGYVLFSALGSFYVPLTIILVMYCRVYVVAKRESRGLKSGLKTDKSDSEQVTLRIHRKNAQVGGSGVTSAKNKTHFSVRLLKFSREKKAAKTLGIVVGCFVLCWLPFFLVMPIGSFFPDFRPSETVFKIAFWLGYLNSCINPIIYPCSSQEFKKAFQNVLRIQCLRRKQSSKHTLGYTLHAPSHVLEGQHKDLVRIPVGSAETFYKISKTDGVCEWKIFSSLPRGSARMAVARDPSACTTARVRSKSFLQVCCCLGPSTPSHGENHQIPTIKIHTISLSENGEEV
Method in brief: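 Radioligand displacement with [3H]prazosin on calf cortex membranes; Ki reported.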

[2] = tested on: 5-HT1A receptor (Sus scrofa); assay: Binding affinity was evaluated by 5-hydroxytryptamine 1A receptor […] in the pig cortex by displacing 8-OH-DPAT
[3] = molecular target: 5-hydroxytryptamine receptor 2A (Rattus norvegicus) (UniProt P14842); assay: Binding affinity was evaluated by 5-hydroxytryptamine 2A receptor […] in the rat cortex by displacing ketanserin
Method in brief: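 Radioligand displacement with [3H]ketanserin on rat cortex membranes; Ki reported.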

[4] = molecular target: Serotonin 3 (5-HT3) receptor (Homo sapiens) (UniProt P46098+A5X5Y0+O95264+Q70Z44+Q8WXA8); assay: 5-hydroxytryptamine 3 receptor agonism in the guinea pig ileum by functional 5-HT3 receptor assay; type: tissue-based; details: Cavia porcellus, target entry is the homologue from another species
Method in brief: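 Guinea pig ileum in tyrode solution containing 0.1 μM methysergide. 5-HT3 receptor-mediated contractions recorded isotonically; concentration–response curves built noncumulatively.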

[5] = molecular target: D(1A) dopamine receptor (Bos taurus) (UniProt Q95136); assay: Binding affinity was evaluated by dopamine receptor D1 […] in the calf striatum by displacing SCH 23390; type: tissue-based
Method in brief: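 Radioligand displacement with [3H]SCH 23390 on calf striatum membranes; Ki reported.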

[6] = molecular target: 5-hydroxytryptamine receptor 4 (Cavia porcellus) (UniProt O70528); assay: 5-hydroxytryptamine 4 receptor agonist activity in the guinea pig ileum assay; type: functional, tissue-based
Method in brief: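 Guinea pig ileum longitudinal muscle strips in tyrode solution with 0.1 μM methysergide. Twitch contractions (2–3 s) evoked by field stimulation with square-wave pulses (0.1 Hz, 2 ms) via platinum electrodes. Once a stable submaximal response is reached, noncumulative concentration–response curves are built for enhancement of twitch. Readouts are pD2 and efficacy relative to 5-HT.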

[7] = molecular target: 5-hydroxytryptamine receptor 4 (Cavia porcellus) (UniProt O70528); assay: Compound was evaluated for the relative potency with respect to serotonin against 5-hydroxytryptamine 4 receptor; type: functional
[8] = molecular target: D(2) dopamine receptor (Bos taurus) (UniProt P20288); assay: Binding affinity was evaluated by Dopamine receptor D2 binding in the calf striatum by displacing spiperone; type: tissue-based
Method in brief: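 Radioligand displacement with [3H]spiperone on calf striatum membranes; Ki reported.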

[9] = molecular target: T2, Serotonin 3 receptor (5HT3) (Mus musculus, UniProt Q9JHJ5+P23979); assay: Compound was evaluated for the binding affinity at 5- HT3 receptor subtype; type: protein assay
T2 sequence (Q9JHJ5 whole entry): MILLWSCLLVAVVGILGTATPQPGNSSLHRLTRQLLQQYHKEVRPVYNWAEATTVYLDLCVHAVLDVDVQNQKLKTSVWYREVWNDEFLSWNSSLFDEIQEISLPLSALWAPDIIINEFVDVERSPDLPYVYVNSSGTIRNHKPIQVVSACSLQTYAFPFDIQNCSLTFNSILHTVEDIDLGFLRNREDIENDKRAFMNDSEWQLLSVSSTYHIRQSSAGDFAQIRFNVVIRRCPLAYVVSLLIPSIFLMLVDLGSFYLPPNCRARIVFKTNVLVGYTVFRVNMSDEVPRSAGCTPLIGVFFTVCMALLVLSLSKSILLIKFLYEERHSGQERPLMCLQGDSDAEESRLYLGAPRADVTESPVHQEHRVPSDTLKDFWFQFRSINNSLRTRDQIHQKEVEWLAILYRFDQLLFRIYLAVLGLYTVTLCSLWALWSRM
T2 sequence (P23979 whole entry): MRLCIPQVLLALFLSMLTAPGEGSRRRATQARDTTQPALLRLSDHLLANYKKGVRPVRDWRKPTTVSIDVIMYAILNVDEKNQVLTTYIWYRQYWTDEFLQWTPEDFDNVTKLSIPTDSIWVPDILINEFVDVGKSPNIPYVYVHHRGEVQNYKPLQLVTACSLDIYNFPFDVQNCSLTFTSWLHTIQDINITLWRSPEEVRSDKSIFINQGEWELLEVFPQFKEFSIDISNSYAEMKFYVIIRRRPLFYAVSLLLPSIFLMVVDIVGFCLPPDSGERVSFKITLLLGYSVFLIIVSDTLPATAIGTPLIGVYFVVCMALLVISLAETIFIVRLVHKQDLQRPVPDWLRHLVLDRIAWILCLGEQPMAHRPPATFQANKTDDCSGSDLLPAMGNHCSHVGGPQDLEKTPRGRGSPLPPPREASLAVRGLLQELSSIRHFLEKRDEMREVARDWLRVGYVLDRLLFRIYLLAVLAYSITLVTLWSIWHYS
Method in brief: (§1)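 Radioligand binding to native tissue membranes. Each receptor used its own tissue and [³H]radioligand: 5-HT2A in rat cortex with [³H]ketanserin, 5-HT3 in mouse N1E-115 cells with [³H]tropisetron, α1 in calf cortex with [³H]prazosin, and D2 in calf striatum with [³H]spiperone. Affinity is reported as Ki.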

[10] = molecular target: D(1A) dopamine receptor (Bos taurus) (UniProt Q95136); details: Striatum
D(2) dopamine receptor = D(2) dopamine receptor (Bos taurus, UniProt P20288); assay: Compound was evaluated for the binding affinity at Dopamine receptor D2; method in brief: as §1
[11] = molecular target: T3, Serotonin 3 receptor (5HT3) (Mus musculus) (UniProt Q9JHJ5+P23979)
[12] = molecular target: T3, Serotonin 3 receptor (5HT3) (Mus musculus); remark: listed apart in the source

Chain of D(1A) dopamine receptor (Bos taurus) (Q95136 whole entry): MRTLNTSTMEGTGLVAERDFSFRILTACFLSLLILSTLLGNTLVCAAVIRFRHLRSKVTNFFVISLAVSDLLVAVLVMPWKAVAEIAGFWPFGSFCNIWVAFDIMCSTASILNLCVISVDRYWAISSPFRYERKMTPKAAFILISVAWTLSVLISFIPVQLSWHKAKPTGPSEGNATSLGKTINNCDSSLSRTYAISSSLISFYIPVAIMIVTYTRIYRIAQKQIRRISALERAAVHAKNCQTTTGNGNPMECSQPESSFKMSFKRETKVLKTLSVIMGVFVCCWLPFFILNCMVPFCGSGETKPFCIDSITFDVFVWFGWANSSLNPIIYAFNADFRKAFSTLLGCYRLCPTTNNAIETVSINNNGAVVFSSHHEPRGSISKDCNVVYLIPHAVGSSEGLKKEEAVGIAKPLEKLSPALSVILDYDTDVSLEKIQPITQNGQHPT
Chain of 5-hydroxytryptamine receptor 4 (Cavia porcellus) (O70528 whole entry): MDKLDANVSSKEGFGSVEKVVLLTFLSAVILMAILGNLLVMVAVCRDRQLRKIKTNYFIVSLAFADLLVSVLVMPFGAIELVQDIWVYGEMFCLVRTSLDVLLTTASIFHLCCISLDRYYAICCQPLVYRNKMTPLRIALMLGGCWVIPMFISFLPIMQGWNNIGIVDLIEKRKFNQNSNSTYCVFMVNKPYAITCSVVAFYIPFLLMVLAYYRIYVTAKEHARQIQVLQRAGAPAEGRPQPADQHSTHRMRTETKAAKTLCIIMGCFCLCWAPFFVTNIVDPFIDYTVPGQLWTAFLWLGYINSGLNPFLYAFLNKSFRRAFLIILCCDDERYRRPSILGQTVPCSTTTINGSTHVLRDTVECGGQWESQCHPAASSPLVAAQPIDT
Chain of 5-hydroxytryptamine receptor 2A (Rattus norvegicus) (P14842 whole entry): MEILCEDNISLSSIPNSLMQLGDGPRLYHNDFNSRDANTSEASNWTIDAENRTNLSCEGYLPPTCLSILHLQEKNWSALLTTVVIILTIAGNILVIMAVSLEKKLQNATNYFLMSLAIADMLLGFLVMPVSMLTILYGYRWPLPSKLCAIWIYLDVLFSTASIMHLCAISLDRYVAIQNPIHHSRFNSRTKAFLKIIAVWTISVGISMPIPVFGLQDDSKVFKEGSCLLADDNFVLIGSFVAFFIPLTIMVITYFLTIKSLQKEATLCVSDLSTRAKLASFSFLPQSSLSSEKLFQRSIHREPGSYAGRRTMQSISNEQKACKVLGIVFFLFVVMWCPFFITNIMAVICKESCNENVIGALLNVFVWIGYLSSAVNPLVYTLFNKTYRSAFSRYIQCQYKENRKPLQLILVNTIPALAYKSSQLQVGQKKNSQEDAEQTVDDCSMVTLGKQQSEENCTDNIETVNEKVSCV
Chain of D(2) dopamine receptor (Bos taurus) (P20288 whole entry): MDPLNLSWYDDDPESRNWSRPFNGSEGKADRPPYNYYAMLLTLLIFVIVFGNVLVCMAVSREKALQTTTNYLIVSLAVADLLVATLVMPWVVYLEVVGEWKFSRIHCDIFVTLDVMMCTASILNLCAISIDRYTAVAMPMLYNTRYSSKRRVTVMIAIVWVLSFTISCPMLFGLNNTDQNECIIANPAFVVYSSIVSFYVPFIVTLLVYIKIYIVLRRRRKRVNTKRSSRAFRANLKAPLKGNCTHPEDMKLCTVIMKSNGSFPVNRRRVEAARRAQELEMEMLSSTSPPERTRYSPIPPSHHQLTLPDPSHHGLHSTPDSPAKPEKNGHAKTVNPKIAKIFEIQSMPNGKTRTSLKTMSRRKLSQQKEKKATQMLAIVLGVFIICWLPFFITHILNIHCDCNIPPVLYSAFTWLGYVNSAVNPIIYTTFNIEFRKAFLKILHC
Chain of D(2) dopamine receptor (P20288 whole entry): as above

`N=C(N)N/N=C/c1c[nH]c2ccc(O)cc12` was tested, and the pKD [1] was < 5.5, the pKD [2] was 7.2 and the pKD [3] was 6.6. For the same compound, the pD2 [4] was < 5, the pKD [5] was 5.4 and the pD2 [6] was 8.8. For the same compound, the Potency relative to serotonin [7] was 1.5 and the pKD [8] was < 5.
`NCCc1c[nH]c2ccc(O)cc12` showed a pD2 [6] of 8.4 and a Potency relative to serotonin [7] of 1.
For `CCN(CC)CCNC(=O)c1cc(Cl)c(N)cc1OC` [METOCLOPRAMIDE], the pKD [1] was < 5, the pKD [3] was 5.4 and the Ki [9] was 200 nM. The pKD [10] was < 5, the Ki (D(2) dopamine receptor) was 80 nM and the pD2 [6] was 5.6. The Potency relative to serotonin [7] was 1, the pKD [11] was 6.7 and the pKD [8] was 7.1.
`COc1cc(N)c(Cl)cc1C(=O)N[C@H]1CN2CCC1CC2` was tested, and the pKD [1] was < 5, the pKD [3] was < 5 and the pKD [10] was < 5. It also gave a pKD [12] of 9.5, a pD2 [6] of 6.8 and a Potency relative to serotonin [7] of 1.9. The pKD [8] was < 5.
Work on `COc1cc(N)c(Cl)cc1C(=O)N[C@H]1CCN(CCCOc2ccc(F)cc2)C[C@H]1OC` yielded a pKD [10] of 5.2, a pKD [12] of 7.2 and a pD2 [6] of 6. For the same compound, the Potency relative to serotonin [7] was 0.7 and the pKD [8] was 6.5.
